In ChEMBL document CHEMBL4689842, “EUbOPEN Chemogenomics Library wave 1” (2021):

System: Fibroblast
Assay: Multiplex assay against human fibroblast
Assay type: toxicity, cell-based
Summary of the method: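 Phenotypes for tubulin, mitochondrial mass and membrane permeability are expressed as per cents of healthy-nucleus cells. Cells were stained live at seeding with Hoechst33342, BioTracker Green Microtubule Cytoskeleton Dye, MitoTracker Red and Annexin V Alexa Fluor 680, then imaged after compound addition on a CQ1 microscope at 37°C and 5% CO2. Machine-learning gating in CellPathfinder separated Hoechst high-intensity objects from normal cells, divided normal cells by nuclear state (healthy, pyknosed, fragmented) and divided pyknosed cells into mitotic or apoptotic.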

[1] = 12 h, 1 µM, compound concentration 1 uM, replicate 1
[2] = 12 h, 1 µM, compound concentration 1 uM, replicate 2
[3] = 12 h, 10 µM, compound concentration 10 uM, replicate 1
[4] = 12 h, 10 µM, compound concentration 10 uM, replicate 2
[5] = 24 h, 1 µM, compound concentration 1 uM, replicate 1
[6] = 24 h, 1 µM, compound concentration 1 uM, replicate 2
[7] = 24 h, 10 µM, compound concentration 10 uM, replicate 1
[8] = 24 h, 10 µM, compound concentration 10 uM, replicate 2
[9] = 48 h, 1 µM, compound concentration 1 uM, replicate 1
[10] = 48 h, 1 µM, compound concentration 1 uM, replicate 2
[11] = 48 h, 10 µM, compound concentration 10 uM, replicate 1
[12] = 48 h, 10 µM, compound concentration 10 uM, replicate 2

## C=C1/C(=C\C=C2/CCC[C@]3(C)[C@@H]([C@H](C)/C=C/[C@H](C)C(C)C)CC[C@@H]23)C[C@@H](O)C[C@@H]1O [DOXERCALCIFEROL]
[1]
  Population Apoptotic (%): 63%
  Population Fragmented Nuclei (%): 23%
  Population Healthy Nuclei (%): 33%
  Population Hoechst High Intensity Objects (%): 10%
  Population Membrane Permeable-Phenotype (%): 10%
  Population Mitochondria Different-Phenotype (%): 0%
  Population Mitotic Cells (%): 36%
  Population Normal (%): 89%
  Population Pyknosed Nuclei (%): 42%
  Population Tubulin-Different-Phenotype (%): 14%
  Total Cell Count: 94
[2]
  Population Apoptotic (%): 40%
  Population Fragmented Nuclei (%): 1%
  Population Healthy Nuclei (%): 90%
  Population Hoechst High Intensity Objects (%): 1%
  Population Membrane Permeable-Phenotype (%): 5%
  Population Mitochondria Different-Phenotype (%): 14%
  Population Mitotic Cells (%): 60%
  Population Normal (%): 98%
  Population Pyknosed Nuclei (%): 8%
  Population Tubulin-Different-Phenotype (%): 9%
  Total Cell Count: 111
[3]
  Population Apoptotic (%): 30%
  Population Fragmented Nuclei (%): 72%
  Population Healthy Nuclei (%): 21%
  Population Hoechst High Intensity Objects (%): 11%
  Population Membrane Permeable-Phenotype (%): 4%
  Population Mitochondria Different-Phenotype (%): 15%
  Population Mitotic Cells (%): 69%
  Population Normal (%): 88%
  Population Pyknosed Nuclei (%): 5%
  Population Tubulin-Different-Phenotype (%): 28%
  Total Cell Count: 247
[4]
  Population Apoptotic (%): 0%
  Population Fragmented Nuclei (%): 27%
  Population Healthy Nuclei (%): 67%
  Population Hoechst High Intensity Objects (%): 6%
  Population Membrane Permeable-Phenotype (%): 2%
  Population Mitochondria Different-Phenotype (%): 21%
  Population Mitotic Cells (%): 100%
  Population Normal (%): 93%
  Population Tubulin-Different-Phenotype (%): 13%
  Total Cell Count: 61
[5]
  Population Apoptotic (%): 38%
  Population Fragmented Nuclei (%): 18%
  Population Healthy Nuclei (%): 48%
  Population Hoechst High Intensity Objects (%): 10%
  Population Membrane Permeable-Phenotype (%): 22%
  Population Mitochondria Different-Phenotype (%): 2%
  Population Mitotic Cells (%): 61%
  Population Normal (%): 89%
  Population Pyknosed Nuclei (%): 34%
  Population Tubulin-Different-Phenotype (%): 27%
  Total Cell Count: 112
[6]
  Population Apoptotic (%): 42%
  Population Fragmented Nuclei (%): 5%
  Population Healthy Nuclei (%): 86%
  Population Hoechst High Intensity Objects (%): 4%
  Population Membrane Permeable-Phenotype (%): 4%
  Population Mitochondria Different-Phenotype (%): 7%
  Population Mitotic Cells (%): 57%
  Population Normal (%): 95%
  Population Pyknosed Nuclei (%): 8%
  Population Tubulin-Different-Phenotype (%): 14%
  Total Cell Count: 157
[7]
  Population Apoptotic (%): 69%
  Population Fragmented Nuclei (%): 55%
  Population Healthy Nuclei (%): 36%
  Population Hoechst High Intensity Objects (%): 9%
  Population Membrane Permeable-Phenotype (%): 12%
  Population Mitochondria Different-Phenotype (%): 6%
  Population Mitotic Cells (%): 30%
  Population Normal (%): 90%
  Population Pyknosed Nuclei (%): 8%
  Population Tubulin-Different-Phenotype (%): 9%
  Total Cell Count: 304
[8]
  Population Apoptotic (%): 33%
  Population Fragmented Nuclei (%): 25%
  Population Healthy Nuclei (%): 70%
  Population Hoechst High Intensity Objects (%): 3%
  Population Membrane Permeable-Phenotype (%): 1%
  Population Mitochondria Different-Phenotype (%): 16%
  Population Mitotic Cells (%): 66%
  Population Normal (%): 96%
  Population Pyknosed Nuclei (%): 4%
  Population Tubulin-Different-Phenotype (%): 13%
  Total Cell Count: 83
[9]
  Population Apoptotic (%): 66%
  Population Fragmented Nuclei (%): 22%
  Population Healthy Nuclei (%): 58%
  Population Hoechst High Intensity Objects (%): 18%
  Population Membrane Permeable-Phenotype (%): 21%
  Population Mitochondria Different-Phenotype (%): 3%
  Population Mitotic Cells (%): 33%
  Population Normal (%): 81%
  Population Pyknosed Nuclei (%): 18%
  Population Tubulin-Different-Phenotype (%): 35%
  Total Cell Count: 118
[10]
  Population Apoptotic (%): 0%
  Population Fragmented Nuclei (%): 27%
  Population Healthy Nuclei (%): 72%
  Population Hoechst High Intensity Objects (%): 42%
  Population Membrane Permeable-Phenotype (%): 17%
  Population Mitochondria Different-Phenotype (%): 2%
  Population Mitotic Cells (%): 0%
  Population Normal (%): 57%
  Population Pyknosed Nuclei (%): 0%
  Population Tubulin-Different-Phenotype (%): 37%
  Total Cell Count: 165
[11]
  Population Apoptotic (%): 86%
  Population Fragmented Nuclei (%): 33%
  Population Healthy Nuclei (%): 46%
  Population Hoechst High Intensity Objects (%): 12%
  Population Membrane Permeable-Phenotype (%): 23%
  Population Mitochondria Different-Phenotype (%): 0%
  Population Mitotic Cells (%): 13%
  Population Normal (%): 87%
  Population Pyknosed Nuclei (%): 19%
  Population Tubulin-Different-Phenotype (%): 2%
  Total Cell Count: 351
[12]
  Population Apoptotic (%): 100%
  Population Fragmented Nuclei (%): 39%
  Population Healthy Nuclei (%): 59%
  Population Hoechst High Intensity Objects (%): 14%
  Population Mitochondria Different-Phenotype (%): 1%
  Population Mitotic Cells (%): 0%
  Population Normal (%): 85%
  Population Pyknosed Nuclei (%): 1%
  Population Tubulin-Different-Phenotype (%): 49%
  Total Cell Count: 128

## CCCn1c(=O)c2[nH]c(-c3cnn(Cc4cccc(C(F)(F)F)c4)c3)nc2n(CC)c1=O [GS 6201]
[1]
  Population Apoptotic (%): 51%
  Population Fragmented Nuclei (%): 26%
  Population Healthy Nuclei (%): 32%
  Population Hoechst High Intensity Objects (%): 11%
  Population Membrane Permeable-Phenotype (%): 33%
  Population Mitochondria Different-Phenotype (%): 14%
  Population Mitotic Cells (%): 48%
  Population Normal (%): 88%
  Population Pyknosed Nuclei (%): 41%
  Population Tubulin-Different-Phenotype (%): 59%
  Total Cell Count: 95
[2]
  Population Apoptotic (%): 42%
  Population Fragmented Nuclei (%): 4%
  Population Healthy Nuclei (%): 88%
  Population Hoechst High Intensity Objects (%): 2%
  Population Membrane Permeable-Phenotype (%): 8%
  Population Mitochondria Different-Phenotype (%): 9%
  Population Mitotic Cells (%): 57%
  Population Normal (%): 97%
  Population Pyknosed Nuclei (%): 7%
  Population Tubulin-Different-Phenotype (%): 28%
  Total Cell Count: 75
[3]
  Population Apoptotic (%): 76%
  Population Fragmented Nuclei (%): 48%
  Population Healthy Nuclei (%): 18%
  Population Hoechst High Intensity Objects (%): 31%
  Population Membrane Permeable-Phenotype (%): 25%
  Population Mitochondria Different-Phenotype (%): 17%
  Population Mitotic Cells (%): 24%
  Population Normal (%): 68%
  Population Pyknosed Nuclei (%): 33%
  Population Tubulin-Different-Phenotype (%): 46%
  Total Cell Count: 221
[4]
  Population Apoptotic (%): 50%
  Population Fragmented Nuclei (%): 17%
  Population Healthy Nuclei (%): 77%
  Population Hoechst High Intensity Objects (%): 5%
  Population Membrane Permeable-Phenotype (%): 3%
  Population Mitochondria Different-Phenotype (%): 20%
  Population Mitotic Cells (%): 50%
  Population Normal (%): 94%
  Population Pyknosed Nuclei (%): 4%
  Population Tubulin-Different-Phenotype (%): 10%
  Total Cell Count: 98
[5]
  Population Apoptotic (%): 70%
  Population Fragmented Nuclei (%): 21%
  Population Healthy Nuclei (%): 42%
  Population Hoechst High Intensity Objects (%): 20%
  Population Membrane Permeable-Phenotype (%): 32%
  Population Mitochondria Different-Phenotype (%): 10%
  Population Mitotic Cells (%): 29%
  Population Normal (%): 79%
  Population Pyknosed Nuclei (%): 36%
  Population Tubulin-Different-Phenotype (%): 82%
  Total Cell Count: 83
[6]
  Population Apoptotic (%): 50%
  Population Fragmented Nuclei (%): 5%
  Population Healthy Nuclei (%): 90%
  Population Hoechst High Intensity Objects (%): 4%
  Population Membrane Permeable-Phenotype (%): 2%
  Population Mitotic Cells (%): 50%
  Population Normal (%): 95%
  Population Pyknosed Nuclei (%): 4%
  Population Tubulin-Different-Phenotype (%): 30%
  Total Cell Count: 81
[7]
  Population Apoptotic (%): 87%
  Population Fragmented Nuclei (%): 51%
  Population Healthy Nuclei (%): 24%
  Population Hoechst High Intensity Objects (%): 26%
  Population Membrane Permeable-Phenotype (%): 29%
  Population Mitochondria Different-Phenotype (%): 12%
  Population Mitotic Cells (%): 12%
  Population Normal (%): 73%
  Population Pyknosed Nuclei (%): 23%
  Population Tubulin-Different-Phenotype (%): 56%
  Total Cell Count: 224
[8]
  Population Apoptotic (%): 50%
  Population Fragmented Nuclei (%): 17%
  Population Healthy Nuclei (%): 72%
  Population Hoechst High Intensity Objects (%): 3%
  Population Membrane Permeable-Phenotype (%): 5%
  Population Mitochondria Different-Phenotype (%): 11%
  Population Mitotic Cells (%): 50%
  Population Normal (%): 96%
  Population Pyknosed Nuclei (%): 10%
  Population Tubulin-Different-Phenotype (%): 9%
  Total Cell Count: 139
[9]
  Population Apoptotic (%): 69%
  Population Fragmented Nuclei (%): 38%
  Population Healthy Nuclei (%): 41%
  Population Hoechst High Intensity Objects (%): 20%
  Population Membrane Permeable-Phenotype (%): 25%
  Population Mitochondria Different-Phenotype (%): 17%
  Population Mitotic Cells (%): 30%
  Population Normal (%): 79%
  Population Pyknosed Nuclei (%): 19%
  Population Tubulin-Different-Phenotype (%): 67%
  Total Cell Count: 84
[10]
  Population Apoptotic (%): 100%
  Population Fragmented Nuclei (%): 20%
  Population Healthy Nuclei (%): 76%
  Population Hoechst High Intensity Objects (%): 11%
  Population Membrane Permeable-Phenotype (%): 13%
  Population Mitochondria Different-Phenotype (%): 5%
  Population Mitotic Cells (%): 0%
  Population Normal (%): 89%
  Population Pyknosed Nuclei (%): 3%
  Population Tubulin-Different-Phenotype (%): 35%
  Total Cell Count: 100
[11]
  Population Apoptotic (%): 84%
  Population Fragmented Nuclei (%): 61%
  Population Healthy Nuclei (%): 26%
  Population Hoechst High Intensity Objects (%): 31%
  Population Membrane Permeable-Phenotype (%): 41%
  Population Mitochondria Different-Phenotype (%): 4%
  Population Mitotic Cells (%): 15%
  Population Normal (%): 68%
  Population Pyknosed Nuclei (%): 11%
  Population Tubulin-Different-Phenotype (%): 48%
  Total Cell Count: 234
[12]
  Population Apoptotic (%): 0%
  Population Fragmented Nuclei (%): 28%
  Population Healthy Nuclei (%): 67%
  Population Hoechst High Intensity Objects (%): 11%
  Population Membrane Permeable-Phenotype (%): 12%
  Population Mitochondria Different-Phenotype (%): 1%
  Population Mitotic Cells (%): 100%
  Population Normal (%): 88%
  Population Pyknosed Nuclei (%): 4%
  Population Tubulin-Different-Phenotype (%): 63%
  Total Cell Count: 109
